LMPTP block: blocks human LMPTP phosphatase; P24666; recombinant LMPTP-A, OMFP fluorogenic substrate, fluorescence intensity; inhibition, % at 20 µM; 360,000 tested, 0.22% active;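 active means compounds that cut the enzyme signal by at least half of the control window in the single-dose screen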;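 further: plate controls were DMSO wells with enzyme plus substrate for no effect and substrate without enzyme for full effect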
Target sequence (P24666 whole entry, looked up): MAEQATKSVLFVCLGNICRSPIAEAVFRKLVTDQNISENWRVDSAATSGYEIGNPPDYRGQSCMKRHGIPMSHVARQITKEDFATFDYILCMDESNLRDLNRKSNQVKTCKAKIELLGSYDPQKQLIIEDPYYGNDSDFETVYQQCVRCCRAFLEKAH
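Test system: LMPTP-A phosphatase enzyme. Amount: LMPTP-A at 0.625 nM final in the reaction. Reagent: OMFP substrate, 400 µM final. Times: 50 min at room temperature. Signal: endpoint fluorescence intensity from OMFP dephosphorylation. Read-out basis: % inhibition. Benchmarks: no-enzyme and uninhibited controls.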
STEP block: blocks human striatal-enriched tyrosine phosphatase; P54829; recombinant STEP, OMFP fluorogenic substrate, fluorescence; inhibition, % at 20 µM; 360,000 tested, 0.25% active;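 active means inhibition at 20 µM, scaled per plate between control wells, above about 37%, limit read from the data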;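 further: 0% = DMSO with enzyme and substrate and 100% = substrate only without enzyme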
Target sequence (P54829 whole entry, looked up): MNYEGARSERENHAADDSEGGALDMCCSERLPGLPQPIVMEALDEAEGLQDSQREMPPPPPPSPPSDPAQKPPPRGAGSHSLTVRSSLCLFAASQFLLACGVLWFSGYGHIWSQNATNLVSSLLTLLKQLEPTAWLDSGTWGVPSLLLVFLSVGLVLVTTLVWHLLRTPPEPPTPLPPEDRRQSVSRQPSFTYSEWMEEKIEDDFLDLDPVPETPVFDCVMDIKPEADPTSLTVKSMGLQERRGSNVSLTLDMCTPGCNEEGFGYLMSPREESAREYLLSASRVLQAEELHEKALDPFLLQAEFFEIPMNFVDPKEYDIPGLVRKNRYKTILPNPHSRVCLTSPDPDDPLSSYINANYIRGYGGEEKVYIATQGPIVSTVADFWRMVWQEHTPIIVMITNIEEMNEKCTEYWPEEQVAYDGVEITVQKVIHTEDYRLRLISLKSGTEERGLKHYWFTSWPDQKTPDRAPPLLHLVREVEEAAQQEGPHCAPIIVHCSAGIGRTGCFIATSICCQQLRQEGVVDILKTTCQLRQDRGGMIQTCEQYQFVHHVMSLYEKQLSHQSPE
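System: STEP phosphatase, cell-free reaction; Buffer or medium: Bis-Tris pH 6.0 buffer with DTT, detergent; Incubation: 20 min at room temperature, dark; Measured by: fluorescence, 480/540 nm.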
SUMO1-SIM PPI: modulators of human SUMO1-mediated protein-protein interactions; P63165; SUMO1 binding to a labelled peptide, TR-FRET, 1 h; inhibition, % at 20 µM; 360,000 tested, 0.33% active; AID 602429; in the data active means inhibition above about 37%
Scp-1 inhibitor: blocks human Scp-1 phosphatase activity; 340,000 tested, 0.88% active; Recombinant Scp1, phosphopeptide, malachite green phosphate absorbance; AID 493091; inhibition, % at 20 µM; Q9GZU7;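 active means inhibition above about 50% at 20 µM, limit read from the data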;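 further: plate controls were DMSO wells with enzyme for no effect and wells lacking enzyme for full effect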
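Test system – truncated SCP-1 phosphatase (76-261aa) · Reagent – Phosphorylated 17-residue peptide substrate · Incubation – 45 min room-temperature reaction, 5 min colour, 30 min stabiliser · Detection – colorimetric phosphate reagent with accelerator and stabiliser, absorbance at 630 nm · Measure – % inhibition at 20 µM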
DNMT1 inh: blocks human DNA methyltransferase DNMT1. P26358. DNMT1 molecular beacon, Hinp1I cleavage, fluorescence. inhibition (reported as % activation of signal), % at 10 µM. 360,000 tested, 0.83% active; in the data active means inhibition above about 50%
NadD inh: inhibitors of Staphylococcus aureus NadD. purified NadD enzyme, colorimetric absorbance read-out. inhibition, % at 20 µM. 360,000 tested, 0.78% active. AID 602399; in the data active means inhibition above about 26%
Beacon interf DR: shows spectral interference in the DNMT1 beacon assay. IC50, µM. molecular beacon fluorescence, spectral interference counter-screen. 200 tested, under 10 active. shares compounds with DNMT1 inh. AID 602382; call rule not given here
DNMT1 inh conf: DNMT1 inhibition confirmation, single concentration; shares compounds with DNMT1 inh; AID 602385; inhibition, % at 10 µM; 2,300 tested, 8% active; DNMT1 molecular beacon HinP1I cleavage, fluorescence;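 active means average inhibition of at least 30% in the single-concentration confirmation test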
DNMT1 interf: counter-screen for DNMT1 inhibitors: spectral interference; shares compounds with DNMT1 inh; DNMT1 molecular beacon spectral interference counterscreen, fluorescence 485/520; activation (fluorescence interference), % at 10 µM; 2,300 tested, 1% active;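 active means activation of at least 30% at 10 µM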;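 further: DNMT1 catalytic domain with a HinP1I cleavage step and a FAM/dabcyl DNA beacon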
The depositor's hits bear a star; · = no result shown. Compounds with a hit are over-represented: about 2.4% of the library has one in this group of screens.

SMILES	LMPTP block	STEP block	SUMO1-SIM PPI	Scp-1 inhibitor	DNMT1 inh	NadD inh	DNMT1 inh conf	DNMT1 interf	others
COc1cc(-c2csc(N3CCOCC3)n2)cc(OC)c1OC	0.9	-0.7	-6.2	-9.6	-1.7	-0.4	·	·
O=C(Nc1cccc(S(=O)(=O)N2CCCC2)c1)c1ccc2c(c1)OCO2	-0.8	-0.6	-0.4	-5.2	94.9*	1.2	9.8	9.3
Oc1[nH]c2ccccc2c1N=Nc1ccc(F)cc1	1.1	-8.8	-8.6	-7.3	62.7*	-3.0	31.1*	29.5	Beacon interf DR=20.4*
O=C(CSc1nc2ccccc2c(=O)n1-c1ccccc1)N1CCCc2ccccc21	1.3	-0.5	-2.4	-6.3	4.1	3.1	·	·
Cc1oc2c(c1C(=O)c1ccc(Cl)cc1)C(=O)C(=O)c1ccccc1-2	1.8	9.8	15.9	0.0	73.9*	10.5	21.1	-8.5	Beacon interf DR=>99
CC(=O)c1ccc(NC(=O)CSc2ccc(-c3ccc(-n4cccn4)cc3)nn2)cc1	3.5	3.8	5.5	-4.8	71.2*	-1.7	2.6	-0.2
COc1ccc(C(=O)c2sc(Nc3ccccc3)nc2N)cc1	1.8	2.4	-4.4	-2.0	88.6*	-1.9	2.4	5.1
O=P(O)(c1ccccc1)c1ccccc1O	-1.4	-2.8	2.1	-3.6	-1.4	2.5	·	·
CCCn1c(SCc2nc3sc(C)c(C)c3c(=O)[nH]2)nc2ccccc2c1=O	-0.2	4.2	1.1	-7.3	53.9*	3.2	-0.3	-4.0
CC(=O)NC(CC(=O)NC(C)c1ccc(Cl)cc1Cl)c1ccccc1 (stereo unspecified)	-1.4	-0.9	0.7	-4.2	67.9*	-4.0	-0.2	1.5
O=C(Nc1cccc(OC(F)(F)F)c1)c1ccc(-c2cccnc2)c2ccoc12	2.5	-0.3	-14.2	·	69.2*	3.5	8.2	1.9
COc1ccc(-c2csc(NC(=S)NC(=O)/C=C/c3ccco3)n2)cc1Br	1.8	2.6	5.0	2.7	39.6	28.8	·	·
CCCCN(CCCC)CCNC(=O)CN1C(=O)COc2ccc(S(=O)(=O)N3CCC(C)CC3)cc21	0.3	-1.9	-0.6	-1.7	-0.5	-6.4	·	·
O=C(NCc1ccc(Cl)cc1)C1CCN(S(=O)(=O)c2ccc(F)cc2)CC1	0.1	0.2	-0.1	1.4	-6.1	-3.2	·	·
CCOC(=O)c1c(NC(=O)COC(=O)Cn2c(C)nc3ccccc32)sc2c1CCCC2	26.6	10.4	-8.6	5.4	65.0*	1.9	5.3	0.6
CCc1ccc2c(c1)c1nc(C)sc1n2CC	3.2	5.0	35.8	-4.3	51.2*	-0.6	2.8	3.2
O=C(NCc1ccccc1)c1ccc2nccnc2c1	-0.9	-1.2	-24.8	-10.2	-1.8	-6.5	·	·
CS(=O)(=O)N1CCC(Oc2ccccc2C(=O)NC2CCOC2)CC1 (stereo unspecified)	-0.4	-1.3	-0.8	2.2	-6.9	-4.1	·	·
COC1=C(Br)C(=O)c2nc(C)ccc2C1=O	3.8	2.7	16.4	·	83.3*	10.7	40.8*	-7.5	Beacon interf DR=>99
CCN(CC)CCNc1nc2cc(OC)c(OC)cc2c2nc(-c3ccccc3)nn12	3.8	4.2	12.1	-7.2	67.2*	-7.6	25.6	-4.2	Beacon interf DR=>99
COCc1cc(=O)[nH]c(Nc2nc3ccccc3o2)n1	1.3	1.3	6.5	-4.9	-3.9	-1.6	·	·
COc1cc(/C=C(/C#N)c2nc3ccccc3[nH]2)ccc1OCC(=O)Nc1ccccc1C	3.5	0.0	1.3	-7.7	52.0*	12.7	-0.8	-0.6
COC1=C(N)C(=O)c2nc(C)ccc2C1=O	2.6	2.2	0.1	34.4	77.6*	2.3	53.4*	-7.4	Beacon interf DR=>99
O=C(O)CCCN1C(=O)C2C3C=CC(C2C1=O)C1C(=O)N(CCCC(=O)O)C(=O)C31 (stereo unspecified)	-1.5	-1.3	3.5	-2.0	2.0	-5.9	·	·
Cc1cc(C(=O)N/N=C/c2cccc(OC(=O)c3cccc(Br)c3)c2)n[nH]1	0.1	-0.4	1.5	-7.6	4.8	13.8	·	·
SMILES	LMPTP block	STEP block	SUMO1-SIM PPI	Scp-1 inhibitor	DNMT1 inh	NadD inh	DNMT1 inh conf	DNMT1 interf	others
CCOc1ccc(-n2c(SCC(=O)N3CCc4ccccc43)nnc2-c2c[nH]c3ccccc23)cc1	15.5	3.9	14.8	13.2	80.5*	8.1	-1.1	-5.7
CC(Sc1nnc(NC2CCCCC2)s1)C(=O)N1CCOCC1 (stereo unspecified)	1.1	-3.2	-1.4	-4.0	1.3	1.8	·	·
COc1ccc(OC)c2sc(NC(=O)c3ccc(Cl)s3)nc12	7.1	1.2	-1.2	-11.9	60.8*	1.5	6.3	0.0
Nc1ncnc2c1ncn2[C@@H]1O[C@H](C(=O)Nc2ccc(C(=O)N3CCCCC3)cc2)[C@@H](O)[C@H]1O	-1.4	2.0	0.7	·	7.0	-3.8	·	·
Cc1cccc(Nc2nnc(SCC(=O)NC(=O)Nc3ccc4c(c3)OCCO4)s2)c1	-0.7	1.2	-0.3	-5.3	50.3*	12.3	-1.1	2.3
S=c1[nH]nc(-c2cccc(Cl)c2)n1/N=C/c1ccc(-c2ccccc2Br)o1	3.7	-1.3	-0.9	-19.9	62.2*	21.3	13.1	-0.3
C#CCOCCOCCOCCNc1nc(N2CCN(C(=O)CCCCCCCCCCNC(=O)[C@H](CCC(=O)O)n3cc(CCCCCN)nn3)CC2)nc(N2CCN(C(=O)CCCCCCCCCCNC(=O)[C@@H]([C@H](C)O)n3cc(C)nn3)CC2)n1	-5.6	-0.2	0.4	21.0	-25.1	-3.1	·	·
CCn1cc(C(=O)NN)c(=O)c2cc(F)c(NC3CCCCC3)cc21	-0.3	2.5	0.5	-7.0	-1.1	3.2	·	·
CCOC(=O)c1c(NC(=O)CSC(=S)N2CCOCC2)sc(C)c1C	0.0	1.8	4.1	-6.8	1.1	-1.9	·	·
C/C=C\C(=O)Nc1cccc(C2=NOC3(C2)C[C@@H](C(N)=O)N(C(=O)COc2ccc(Cl)cc2)C3)c1 (stereo partly specified)	0.1	1.5	-5.3	-0.5	-6.8	2.1	·	·
COc1ccc(C(C(=O)NC2CCCCC2)N(C(=O)c2cccs2)c2ccc3c(c2)OCO3)cc1 (stereo unspecified)	1.8	2.5	1.0	9.8	18.4	2.5	·	·
Cc1ccc(CN(C)CC(=O)NC(C)c2ccccc2)cc1 (stereo unspecified)	-0.6	-0.6	3.3	-7.1	-0.3	-1.2	·	·
O=c1cc(CCl)nc2sc3ccccc3n12	14.2	8.6	7.2	46.5	62.0*	3.9	3.1	-2.5
COc1ccc(N=Cc2oc3ccc4ccccc4c3c2O)cc1	11.1	20.4	-14.7	39.9	60.0*	-2.1	3.5	1.7

Assay outcomes from PubChem.
